Test results as given in ChEMBL document CHEMBL1914293, “Pharmacophore-based discovery of FXR-agonists. Part II: identification of bioactive triterpenes from Ganoderma lucidum” (Bioorg Med Chem, 2011).
Calls of active or inactive are those of the source. The calls are words filed in the database; no cut-off is given here.

Columns and labels:
Format in all cases: functional, cell-based
HUVEC [1] = assay: Antiinflammatory activity in human HUVEC cells assessed as inhibition of LPS-induced IL-8 mRNA expression at 5 uM for 10 mins measured after 4 hrs of LPS challenge by Q-PCR analysis
Outline: (§1)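 hTERT-immortalized HUVEC (HUVECtert) were grown in M199 with 20% FBS, endothelial cell growth supplement and antibiotics. Cells were treated with compounds at 5 μM, then stimulated with TNFα (human recombinant, 100 ng/mL) or LPS (E. coli 055:B5, 300 ng/mL). IL-8 and E-selectin mRNA were measured by qPCR, normalized to β2-microglobulin (Pfaffl method), and expressed as fold over untreated control. Statistics used ANOVA with Bonferroni post-test.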

HUVEC [2] = assay: Antiinflammatory activity in human HUVEC cells assessed as inhibition of TNF-alpha-induced IL-8 mRNA expression at 5 uM for 10 mins measured after 4 hrs of LPS challenge by Q-PCR analysis; outline: as §1
HUVEC [3] = assay: Antiinflammatory activity in human HUVEC cells assessed as inhibition of LPS-induced E-selectin mRNA expression at 5 uM for 10 mins measured after 4 hrs of LPS challenge by Q-PCR analysis; outline: as §1
HUVEC [4] = assay: Antiinflammatory activity in human HUVEC cells assessed as inhibition of TNF-alpha-induced E-selectin mRNA expression at 5 uM for 10 mins measured after 4 hrs of LPS challenge by Q-PCR analysis; outline: as §1
[5] = target: T1, Bile acid receptor/Retinoic acid receptor RXR-alpha (Mus musculus, UniProt P28700+Q60641); assay: Agonist activity at full length mouse FXR/RXRalpha expressed in human HEK293 cells assessed as induction of transcriptional activity after 18 hrs by dual luciferase reporter gene assay
T1 sequence (P28700 whole entry): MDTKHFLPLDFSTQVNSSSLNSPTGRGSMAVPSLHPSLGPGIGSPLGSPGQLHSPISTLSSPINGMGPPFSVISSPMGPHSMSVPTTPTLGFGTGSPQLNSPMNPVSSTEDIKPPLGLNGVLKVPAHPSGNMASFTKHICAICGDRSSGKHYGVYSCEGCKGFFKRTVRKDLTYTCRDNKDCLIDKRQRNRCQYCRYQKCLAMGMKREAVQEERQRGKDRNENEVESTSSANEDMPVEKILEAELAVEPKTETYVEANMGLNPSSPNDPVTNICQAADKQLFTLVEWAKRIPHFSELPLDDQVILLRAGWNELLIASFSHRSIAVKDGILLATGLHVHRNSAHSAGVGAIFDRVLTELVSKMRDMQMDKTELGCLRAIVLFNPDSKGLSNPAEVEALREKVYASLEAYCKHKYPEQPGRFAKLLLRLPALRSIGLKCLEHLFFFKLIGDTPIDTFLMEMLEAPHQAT
T1 sequence (Q60641 whole entry): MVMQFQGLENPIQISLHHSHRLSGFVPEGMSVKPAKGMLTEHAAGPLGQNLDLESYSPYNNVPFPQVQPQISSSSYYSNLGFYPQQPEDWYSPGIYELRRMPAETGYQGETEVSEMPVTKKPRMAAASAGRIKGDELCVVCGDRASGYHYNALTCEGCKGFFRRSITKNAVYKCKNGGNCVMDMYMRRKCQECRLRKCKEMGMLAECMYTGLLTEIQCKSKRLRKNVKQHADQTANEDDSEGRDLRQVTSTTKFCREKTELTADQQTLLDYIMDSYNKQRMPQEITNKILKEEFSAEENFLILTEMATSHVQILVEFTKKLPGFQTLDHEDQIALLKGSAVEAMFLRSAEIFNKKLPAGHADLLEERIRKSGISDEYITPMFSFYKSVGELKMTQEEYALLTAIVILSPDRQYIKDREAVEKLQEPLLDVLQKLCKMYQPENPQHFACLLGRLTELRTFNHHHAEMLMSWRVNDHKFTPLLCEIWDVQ

SMILES | inhibition (HUVEC [1]) | inhibition (HUVEC [2]) | inhibition (HUVEC [3]) | inhibition (HUVEC [4]) | EC50 [5]
C/C(=C/CC[C@@H](C)[C@H]1C[C@H](O)[C@@]2(C)C3=CC[C@H]4C(C)(C)C(=O)CC[C@]4(C)C3=CC[C@]12C)C(=O)O [GANODERIC ACID TR] | Active | Active | Active | Active | > 14 µM
CC(C)[C@@H](C)/C=C/[C@@H](C)[C@H]1CC[C@@H]2[C@]1(C)CC[C@H]1[C@]23C=C[C@]2(C[C@@H](O)CC[C@]12C)OO3 [ERGOSTEROL PEROXIDE] | Active | Active | Active | Active | 0.85 µM
C[C@H](CCC=C(CO)CO)[C@H]1CC[C@@]2(C)C3=CC[C@H]4C(C)(C)C(=O)CC[C@]4(C)C3=CC[C@]12C [GANODERIOL F] | Active | Active | Active | Active | 5 µM
C[C@H](CC[C@H](O)C(C)(C)O)[C@H]1CC[C@@]2(C)C3=C(CC[C@]12C)[C@@]1(C)CCC(=O)C(C)(C)[C@@H]1CC3=O [LUCIDUMOL A] | Active | Active | Active | Active | > 18.6 µM
C[C@H](CC[C@H](O)[C@](C)(O)CO)[C@H]1CC[C@@]2(C)C3=CC[C@H]4C(C)(C)C(=O)CC[C@]4(C)C3=CC[C@]12C [GANODERMANONTRIOL] | Active | Active | Active | Active | 2.5 µM
